Apaf-1 act: human Apaf-1 activation; Apaf-1 apoptosome caspase-3 activation, DEVD-Rh110 fluorescence; active compounds read low; activity change, negative = activation, % at 20 µM; 330,000 tested, 0.31% active; AID 489031;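 active means activity change at or below -40% at 20 µM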
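Material: biochemical Apaf-1 apoptosome reconstitution; Medium: 20 mM HEPES buffer, pH 7.5, containing CHAPS and BSA; Reagent: dATP, cytochrome c, and (Z-DEVD)2-Rh110 caspase-3 substrate; Times: 30 min preincubation, 50 min reaction, room temperature; Signal: Rh110 fluorescence, excitation 480 nm, emission 540 nm; Measure: Caspase-3 activity via Apaf-1.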
Rh110 act interf: counter-screen for Apaf-1 activators: fluorescence interference; AID 504616; Rh110 fluorescence interference, quenched caspase reaction, Ex480/Em540; 980 tested, under 10 active; shares compounds with Apaf-1 act; fluorescence interference (activity change), % at 20 µM, hits read low;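 active means mean activity change at or below -40% when tested at 20 µM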
Apaf-1 act conf2: Apaf-1 (human) activation, single-dose confirmed. reconstituted apoptosome caspase-3 activity, DEVD-Rh110 fluorescence; active compounds read low. 980 tested, 5% active. activity change, negative = activation, % at 20 µM. shares compounds with Apaf-1 act;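 active means mean activity change at or below -40%, meaning activation of 40% or more, at 20 µM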
* hit, by the source's call; / = no result given; + = active, no number. Only a sample is shown.

SMILES | Apaf-1 act | Rh110 act interf | Apaf-1 act conf2
Cc1ccc(N2CC(C(=O)N3CCC(C(=O)Nc4nnc(C(C)(C)C)s4)CC3)CC2=O)cc1 (stereo unspecified) | -384* | 10 | 12
CCOC(=O)c1c(NC(=O)c2cccs2)sc(C)c1CC | 51 | / | /
Cc1cc2nc3ccc(N(C)C)cc3nc2cc1N | 90 | / | /
CCN(CC)CCN(C(=O)c1ccc2c(c1)CCCC2)c1nc2ccc(OC)cc2s1 | 61 | / | /
COC(=O)c1ccc(C(=O)Nc2ccc(N)cc2N)cc1 | 48 | / | /
Cc1ccc(S(=O)(=O)N(C)C)cc1NC(=S)Nc1cccc2ccccc12 | 93 | / | /
CC(C)(C)C(=O)[C@@H]1[C@@H]2C(=O)N(c3ccc4c(c3)OCCO4)C(=O)[C@@H]2C2c3ccccc3C=CN21 (stereo partly specified) | 62 | / | /
COc1cc(C)c(NC(=O)COc2ccc3c(c2)CCC3)cc1OC | -284* | 15 | 14
Cc1ccccc1NC(=S)N/N=C/c1ccc(O)cc1O | -43* | 8 | -35
COc1ccc2c(c1)Cc1sc(NC(=O)c3ccccc3)nc1-2 | 83 | / | /
CCC(=O)N(CC)C1=C(O)c2ccccc2C(=O)C1=O | 55 | / | /
COc1ccc(-c2cc(=O)n(-c3ccc([N+](=O)[O-])cc3)[nH]2)cc1 | 65 | / | /
O=S(=O)(Nc1ccc(S(=O)(=O)Nc2ncccn2)cc1)c1ccccc1 | -510* | 15 | 17
CC(C)c1nccn1S(=O)(=O)c1cc(Cl)ccc1Cl | -41* | -1 | 7
COCCNC(=O)c1cc2nc(-c3ccccc3)cc(C)n2n1 | -169* | 12 | 14
O=C1C(Cl)=C(NCc2cccnc2)C(=O)c2ccccc21 | 85 | / | /
N#Cc1c(N(CCO)CCO)nc(N)c2c(N)nc3c(c12)CC(=O)N3Cc1cccs1 | 73 | / | /
O=C(C[C@H]1C[C@H](C(=O)N2CCCCC2)[C@@]2(CCc3ccccc3)c3[nH]c4cc(-c5ccco5)ccc4c3CCN2C1=O)NCCN1CCOCC1 | 48 | / | /
COCCNc1nc(C)cc(-c2cc(C(=O)Nc3ccccc3)on2)n1 | -53* | 3 | 12
Cc1[nH]n(-c2ccccc2)c(=O)c1C(C[N+](=O)[O-])c1ccc(Cl)cc1 (stereo unspecified) | 88 | / | /
Cc1ccc(SC(C)c2nc(-c3ccccc3)no2)cc1 (stereo unspecified) | -247* | 0 | 12
Cc1ccc(-n2nc3c(c2NC(=O)c2ccco2)CS(=O)(=O)C3)cc1C | -391* | -9 | 8
CCC(C)(C)c1ccc(OCCCC[n+]2ccccc2)c(C(C)(C)CC)c1 | 51 | / | /
CC1=NN(c2ccccc2)C(=O)/C1=C\N(O)c1ccccc1 | 71 | / | /
CC(C)CC(=O)NC(NC(=S)Nc1sc2c(c1C#N)CCCC2)C(Cl)(Cl)Cl (stereo unspecified) | -215* | 5 | 34
SMILES | Apaf-1 act | Rh110 act interf | Apaf-1 act conf2
CCCCc1c(C)c(C#N)c2[nH]c3ccccc3n2c1=O | 45 | / | /
COc1cccc(Cn2c(N)c(C#N)c3nc4ccccc4nc32)c1OC | 92 | / | /
CCN(CC)CCNC(=O)c1ccc(NC(C)=O)cc1 | -2 | / | /
Cc1c(NC(=O)CSc2ccc3c(c2)OCCO3)c(=O)n(-c2ccccc2)n1C | -46* | 11 | 9
O=C(NCc1ccco1)Nc1ccc2nsnc2c1 | 59 | / | /
CCN1CCN(CCc2nc3cc(NC(=O)COc4ccccc4)ccc3n2C)CC1 | 51 | / | /
CCOC(=O)N1CCC(NC(=O)CCC(=O)N2CCOc3ccccc32)CC1 | -305* | 4 | 8
CCc1ccc(OCC(O)CN2CCC(CN3C(=O)c4cccc5cccc(c45)C3=O)CC2)cc1 (stereo unspecified) | 42 | / | /
CCC(C)c1ccc(NC(=O)C2CCN(c3ncccn3)CC2)cc1 (stereo unspecified) | -122* | 11 | 16
CCOC(=O)C1(Cc2ccccc2C)CCCN(C(=O)c2ccc3nccnc3c2)C1 (stereo unspecified) | -330* | 12 | 14
COC(=O)c1ccccc1NC(=O)CN1C(=O)CSC1=O | -48* | -6 | 8
COC(CNC(=O)c1ccc2c3c(onc13)-c1ccccc1C2=O)OC | 73 | / | /
COc1ccc(/C=N/Nc2cc(C)nc3ccc(Br)cc23)cc1 | 55 | / | /
O=C(N/N=C/c1ccccn1)c1cccc(S(=O)(=O)N2CCCC2)c1 | -587* | 2 | 8
COc1ccc(-c2c(C#Cc3ccc(N(C)C)cc3)c3ccccc3n2C)cc1 | 57 | / | /
O=C1CN(C(=O)c2cnccn2)c2ccccc2N1 | -47* | 16 | 11
Cc1ccc(-n2c(SCC(=O)Nc3cc(C)on3)nc3c([nH]c4ccccc43)c2=O)cc1 | 54 | / | /
CCOc1cc(C(=S)N2CCOCC2)ccc1OS(=O)(=O)c1ccc(OC)cc1 | -55* | -9 | 9
O=C1NC(=O)[C@@H]2C3c4ccccc4C=CN3[C@H](C(=O)c3cccs3)[C@H]12 (stereo partly specified) | 47 | / | /
Cc1ccc(N(CC(N)=O)C2SC(=O)N(C)C2=O)cc1 (stereo unspecified) | -488* | 8 | 12
COC/C=C/C1=CC2=CC(=O)C(C)(OC(=O)c3cnc4ccccc4n3)C(=O)C2=CN1CC(C)C (stereo unspecified) | 41 | / | /
COc1ccc(CCn2c(N)c(C(=O)NCc3ccco3)c3nc4ccccc4nc32)cc1OC | 63 | / | /
Nc1ccc(Br)c2cccnc12 | 85 | / | /
COc1ccc(C(=O)c2nccc3cc(OC)c(OC)cc23)cc1OC | 84 | / | /
COc1cc2[nH]c(C(=O)NN)c(N)c2cc1OC | 48 | / | /
SMILES | Apaf-1 act | Rh110 act interf | Apaf-1 act conf2
CC(C)C(=O)Nc1cccc(-c2cn3ccsc3n2)c1 | 67 | / | /
CC(NC(=O)c1ccccc1Cl)C(=O)O (stereo unspecified) | -532* | -1 | 3
CC(=O)C1=C(O)C(=O)N(CCc2c[nH]c3ccccc23)C1c1ccco1 (stereo unspecified) | 43 | / | /
Cc1coc2c1C(=O)C(=O)c1c-2ccc2c(C)cccc12 | 96 | / | /
CC(C)(C)NC[C@H](O)COc1nsnc1N1CCOCC1 | -3 | / | /
COc1ccc(NC(=O)CCn2c(=S)[nH]c3ccccc3c2=O)cc1 | 86 | / | /
COc1ccc(-c2sc3ccccc3c2-c2ccc(OCCN3CCCCC3)cc2)cc1 | 55 | / | /
COc1ccc(S(=O)(=O)Nc2cccc3c2O[C@H](CN(C)Cc2ccccc2)[C@@H](C)CN([C@H](C)CO)C3=O)cc1 | 53 | / | /
COc1ccc(S(=O)(=O)N2CCCCCC2)cc1C(=O)NCCc1ccccc1 | 47 | / | /
Oc1ccccc1/C=N/Nc1cc(N2CCCC2)nc(N2CCCC2)n1 | 98 | / | /
CSc1nncc(/C(C)=N\Nc2ccccc2)n1 | 70 | / | /

High-throughput results from PubChem BioAssay.
